This is an account of results in ChEMBL document CHEMBL1152821, “Discovery of novel DNA gyrase inhibitors by high-throughput virtual screening” (Antimicrob Agents Chemother, 2007).

The structures appear in SMILES notation. Calls of active or inactive are those of the source. The calls are words filed in the database; no cut-off is given here. Some results are limits rather than exact numbers.

Experiment [1] is described as follows: Inhibition of Escherichia coli recombinant DNA gyrase-mediated supercoiling of relaxed pRSET A-DNA by agarose gel electrophoresis. Put shortly:
(§1)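 Gyrase reconstituted from purified GyrA and GyrB (1:1.4); substrate is pRSET A relaxed with wheat germ topo I. 0.5 μg DNA and drug preincubated on ice 10 min in Tris-acetate pH 7.9, KOAc, Mg acetate, DTT, 1.5 mM ATP, spermidine, BSA. Started with 2.5 nM GyrA/3.5 nM GyrB, 30°C 30 min, then SDS/EDTA stop. 1% agarose gel, ethidium stain, densitometry; % supercoiled versus no-drug control.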

Experiment [2] deals with Nucleic Acid. Put plainly: Binding affinity to pGEM2 DNA assessed as DNA intercalation at 1600 uM by DNA unwinding assay. It counts as nucleic-acid assay. Put shortly:
(§2)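 Drug-induced DNA unwinding measured with pGEM2 plasmid DNA relaxed by wheat germ DNA topoisomerase I, following a previously described method.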

Experiment [3] concerns the target T1, DNA gyrase (Escherichia coli) (UniProt P0AES6+P0AES4). Put plainly: Inhibition of Escherichia coli recombinant DNA gyrase assessed as enzyme-mediated supercoiling of relaxed pRSET A-DNA at 640 uM by agarose gel electrophoresis in presence of 0.01% Triton X-100. In kind it is protein-complex assay. Also on record: scale not given: the % may be the effect or the level left. Put shortly: (§3)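 GyrA and GyrB, expressed in E. coli XL1-Blue and purified, reconstituted 1:1.4 (2.5 nM GyrA, 3.5 nM GyrB). Substrate was 0.5 μg relaxed pRSET A DNA (topoisomerase I-relaxed). Buffer: 25 mM Tris-acetate pH 7.9, 20 mM K acetate, 10 mM Mg acetate, 2 mM DTT, 1.5 mM ATP, 5 mM spermidine, 50 μg/ml BSA. Drug preincubated 10 min on ice; reaction 30 min at 30°C. Run on 1% agarose 20 h, stained with ethidium bromide, bands quantitated. % supercoiled DNA expressed relative to no-drug control.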

Experiment [4] concerns Escherichia coli. In words: Antibacterial activity against Escherichia coli XL1-Blue assessed as growth inhibition at 21 uM after 60 mins. It counts as functional, organism-based. Put shortly:
(§4)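 Log-phase E. coli XL1-Blue (overnight LB cultures at 37°C diluted to OD595 0.05 in fresh LB, shaken at 37°C until log phase) transferred into flasks containing filter-sterilized drug at various concentrations. Shaking growth continued at 37°C. Growth followed by culture absorbance at OD595 over time.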

In experiment [5] the test system is Escherichia coli. Put plainly: Inhibition of Escherichia coli recombinant DNA gyrase-mediated supercoiling activity of relaxed pRSET A-DNA at 192 uM by agarose gel electrophoresis. Also on record: scale not given: the % may be the effect or the level left. Put shortly:
as §3

In experiment [6] the test system is Escherichia coli. Put plainly: Antibacterial activity against Escherichia coli XL1-Blue assessed as complete inhibition at 192 uM with in 30 mins. In kind it is functional, organism-based. Put shortly:
as §4

The target of experiment [7] is T1, DNA gyrase (Escherichia coli). In words: Inhibition of Escherichia coli recombinant DNA gyrase assessed as enzyme-mediated supercoiling of relaxed pRSET A-DNA at 640 uM by agarose gel electrophoresis. Set-up: scale not given: the % may be the effect or the level left. In kind it is protein-complex assay. In a few lines:
as §3

A short description of experiment [8]: Inhibition of Escherichia coli DNA gyrase B ATPase activity by spectrophotometry. Put shortly: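 DNA-independent ATPase of purified E. coli GyrB (40 nM) with 2 mM ATP. ATP hydrolysis coupled to NADH oxidation and read spectrophotometrically. Ki calculated from Ki(app) as Ki = Ki(app)/(1 + [ATP]/Km), taking Km 0.3 mM for E. coli gyrase ATPase.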
Experiment [9] concerns Escherichia coli. Put plainly: Antibacterial activity against Escherichia coli XL1-Blue assessed as growth inhibition at 64 uM after 30 mins. In kind it is functional, organism-based. Put shortly: as §4
The test system of experiment [10] is Nucleic Acid. Put plainly: Binding affinity to pGEM2 DNA assessed as DNA intercalation at 640 uM by DNA unwinding assay. It counts as nucleic-acid assay.
For experiment [11], the system named is Nucleic Acid. Put plainly: Binding affinity to pGEM2 DNA assessed as DNA intercalation at >=50 uM by DNA unwinding assay. In kind it is nucleic-acid assay. Put shortly:
as §2

For experiment [12], the target named is T1, DNA gyrase (Escherichia coli). In words: Inhibition of Escherichia coli recombinant DNA gyrase assessed as enzyme-mediated supercoiling of relaxed pRSET A-DNA at 170 uM by agarose gel electrophoresis in presence of 0.025% Triton X-100. It counts as protein-complex assay. Also on record: scale not given: the % may be the effect or the level left. In a few lines:
as §1

Experiment [13] has the same target. In words: Inhibition of Escherichia coli recombinant DNA gyrase assessed as enzyme-mediated supercoiling of relaxed pRSET A-DNA at 170 uM by agarose gel electrophoresis in presence of 0.01% Triton X-100. Also on record: scale not given: the % may be the effect or the level left. In kind it is protein-complex assay. In a few lines:
as §1

Experiment [14] shares this target. Put plainly: Inhibition of Escherichia coli recombinant DNA gyrase assessed as enzyme-mediated supercoiling of relaxed pRSET A-DNA at 170 uM by agarose gel electrophoresis. Set-up: scale not given: the % may be the effect or the level left. In kind it is protein-complex assay. Put shortly:
as §1

The test system of experiment [15] is Nucleic Acid. Put plainly: Binding affinity to pGEM2 DNA assessed as DNA intercalation at 100 uM by DNA unwinding assay. In kind it is nucleic-acid assay. Put shortly:
as §2

Experiment [16] has as its system Escherichia coli. In words: Inhibition of Escherichia coli DNA gyrase B ATPase activity up to 1.5 mM by spectrophotometry. In a few lines:
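DNA-independent ATPase of purified E. coli GyrB (40 nM) with 2 mM ATP, read spectrophotometrically by coupling ATP hydrolysis to NADH oxidation. Ki calculated as Ki(app)/(1 + [ATP]/Km), with Km 0.3 mM for E. coli gyrase ATPase.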

Experiment [17] concerns Nucleic Acid. Put plainly: Binding affinity to pGEM2 DNA assessed as DNA intercalation at 1.6 mM by DNA unwinding assay.

What is called IC50 is the concentration that gives 50% inhibition. On to `O=Cc1c[nH]nn1`, for which the half-inhibitory concentration (IC50) in experiment [1] is 737 µM. In addition, in experiment [2], the result was inactive.
What is called Ki is a dissociation constant, usually derived from enzyme kinetics or from competition with a known ligand. As for `O=NNc1cnc(O)nc1O`, the Activity in experiment [3] is 17%; in experiment [5] it was greater than 30%; in [7], 10%. For the same compound, the IC50 in [1] stood at 338 µM. Besides, the result in experiment [4], in experiment [6] and in experiment [9] was Active. For the same compound, the outcome in experiment [2] and in experiment [10] was inactive. The compound further registered an inhibition constant Ki in [8] of 149 µM.
As for `O=c1ccc2nccc3c4ccccc4n1c23` [CANTHIN-6-ONE], in [11], the result was Active. In addition, the half-maximal inhibitory concentration (IC50) in [1] worked out at 50 µM. In addition, the Activity in experiment [12] was 12%; in [13], 13%; in experiment [14] it was 7%.
In the case of `CO[C@@H]1[C@@H](OC(=O)c2ccc(C)[nH]2)[C@@H](O)[C@@H](Oc2ccc3c(O)c(NC(=O)c4c[nH]c(C(=O)Nc5c(O)c6ccc(O[C@H]7OC(C)(C)[C@H](OC)[C@@H](OC(=O)c8ccc(C)[nH]8)[C@H]7O)c(C)c6oc5=O)c4C)c(=O)oc3c2C)OC1(C)C` [COUMERMYCIN], in experiment [1], the half-maximal inhibitory concentration (IC50) amounted to 0.04 µM.
As for `O=c1[nH]nc(-c2cc(-c3ccccc3)nc3ccccc23)o1`, the IC50 in experiment [1] turned out to be 72 µM. Moreover, the result in experiment [15] was inactive.
Take `NC(=O)c1[nH]cnc1N`: the IC50 in [1] turned out to be 814 µM. Moreover, the result in [16], in experiment [17] and in experiment [2] was inactive.
Take `O=C(O)c1cn(C2CC2)c2cc(N3CCNCC3)c(F)cc2c1=O` [CIPROFLOXACIN]: the IC50 in experiment [1] turned out to be 1.2 µM.
